The target in experiment [1] is T1, Mu-type opioid receptor (Mus musculus, UniProt P42866). Kind of experiment: Binding affinity to mouse mu opioid receptor expressed in CHO cell membrane assessed as inhibition constant incubated for 1.5 hrs by competitive radioligand binding assay. In kind it is cell membranes.
Experiment [2] concerns the target Mu-type opioid receptor (Mus musculus) (UniProt P42866). The experiment is described as follows: Binding affinity to mouse mu opioid receptor expressed in CHO cell membrane assessed as stimulation of [35S]-GTPgammaS binding by measuring maximal efficacy incubated for 1.5 hrs by scintillation spectroscopy analysis relative DAMGO. In kind it is cell membranes. A digest of the protocol: (§1)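 MOR [35S]GTPγS functional assay in MOR-CHO membranes (Bmax about 2.5–4 pmol/mg). Efficacy is expressed as % of the maximal stimulation by full agonist DAMGO.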

Experiment [3] can be described thus: Selectivity ratio, ratio of Ki for binding affinity to human delta opioid receptor expressed in CHO cell membrane to Ki for binding affinity to mouse mu opioid receptor expressed in CHO cell membrane.
For experiment [4], the species on record is Mus musculus. Kind of experiment: Selectivity ratio, ratio of Ki for binding affinity to mouse kappa opioid receptor expressed in CHO cell membrane to Ki for binding affinity to mouse mu opioid receptor expressed in CHO cell membrane.
Experiment [5] relates to Mus musculus. The experiment is described as follows: Antinociceptive activity in Swiss Webster mouse assessed as inhibition of morphine induced latency to tail withdrawal at 10 mg/kg, sc preincubated for 5 mins followed by morphine addition and measured after 20 mins by warm water tail immersion assay. The format is functional, organism-based. The following applies: time 25.0 min. A digest of the protocol:
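Male Swiss-Webster mice (n = 5). Compound is given s.c. at time 0 (10 mg/kg in the single-dose screen, a dose range for AD50), and morphine 10 mg/kg follows 5 min later. Tail flick is tested in 56 ± 0.1 °C water 20 min after morphine and scored as % MPE. Saline and morphine alone are the controls.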

Experiment [6] concerns the target Kappa-type opioid receptor (Mus musculus, UniProt P33534). The experiment is described as follows: Binding affinity to mouse kappa opioid receptor expressed in CHO cell membrane assessed as inhibition constant incubated for 1.5 hrs by competitive radioligand binding assay. The format is cell membranes.
In experiment [7] the target is T1, Mu-type opioid receptor. The experiment is described as follows: Binding affinity to mouse mu opioid receptor expressed in CHO cell membrane assessed as [35S]GTPgammaS binding incubated for 1.5 hrs by liquid scintillation counter analysis. In kind it is cell membranes. A digest of the protocol:
as §1

The source made the active and inactive calls. The rule behind the calls is not given here.

Consider 18 compounds from ChEMBL document CHEMBL5316274 (J Med Chem, 2023).

On to `CC(C)c1c[nH]c2c(C(=O)N[C@@H]3CC[C@@]4(O)[C@H]5Cc6ccc(O)c7c6[C@@]4(CCN5CC4CC4)[C@H]3O7)cccc12`, for which the Ki on Mu-type opioid receptor [1] was 0.89 nM; in experiment [6] it was 0.98 nM. Moreover, the Emax in experiment [2] was 36.2%. Further, the results for the Ratio Ki (in experiment [3]; in the experiment listed under Mus musculus [4]) were 22.2 and 1.1, respectively. In addition, in the experiment with Mus musculus [5], the outcome was inactive. Besides, at Mu-type opioid receptor [7], the EC50 was determined as 1.73 nM.

In the case of `O=Cc1c[nH]c2c(C(=O)N[C@H]3CC[C@@]4(O)[C@H]5Cc6ccc(O)c7c6[C@@]4(CCN5CC4CC4)[C@H]3O7)cccc12`, the Ki worked out at 0.25 nM on Mu-type opioid receptor [1] and 2.82 nM in experiment [6]. Besides, the Emax in experiment [2] was 8.24%. The Ratio Ki in experiment [3] stood at 47.5; in the experiment listed under Mus musculus [4] it was 11.3. The result in the experiment on Mus musculus [5] was inactive. In addition, the EC50 on Mu-type opioid receptor [7] was 0.89 nM.

`N#Cc1cc2cccc(C(=O)N[C@H]3CC[C@@]4(O)[C@H]5Cc6ccc(O)c7c6[C@@]4(CCN5CC4CC4)[C@H]3O7)c2[nH]1`: the Ki at Mu-type opioid receptor [1] is 0.87 nM; in experiment [6], 7.1 nM. Moreover, the Emax in experiment [2] worked out at 14.4%. In addition, the Ratio Ki in the experiment filed under Mus musculus [4] amounted to 8.2. Also, the result in the experiment with Mus musculus [5] was inactive. Also, the EC50 at Mu-type opioid receptor [7] stood at 3.58 nM.

For `O=C(N[C@H]1CC[C@@]2(O)[C@H]3Cc4ccc(O)c5c4[C@@]2(CCN3CC2CC2)[C@H]1O5)c1cccc2c(Br)c[nH]c12`, the results for the Ki (on Mu-type opioid receptor [1]; in experiment [6]) were 0.93 nM and 5.28 nM, respectively. Also, the Emax in experiment [2] is 14.9%. Further, the Ratio Ki in experiment [3] turned out to be 20.6; in the experiment filed under Mus musculus [4] it was 5.7. For the same compound, in the experiment on Mus musculus [5], the result was inactive. For the same compound, the EC50 on Mu-type opioid receptor [7] came to 2.46 nM.

Consider `O=C(N[C@@H]1CC[C@@]2(O)[C@H]3Cc4ccc(O)c5c4[C@@]2(CCN3CC2CC2)[C@H]1O5)c1cccc2cc(Br)[nH]c12`, for which the results for the Ki (at Mu-type opioid receptor [1]; in experiment [6]) were 0.35 nM and 0.46 nM, respectively. The Emax in experiment [2] was 36.2%. For the same compound, the Ratio Ki worked out at 8.8 in experiment [3] and 1.3 in the experiment filed under Mus musculus [4]. Further, in the experiment with Mus musculus [5], the outcome was inactive. On Mu-type opioid receptor [7], the EC50 amounted to 0.88 nM.

Turning to `N#Cc1c[nH]c2c(C(=O)N[C@H]3CC[C@@]4(O)[C@H]5Cc6ccc(O)c7c6[C@@]4(CCN5CC4CC4)[C@H]3O7)cccc12`, the results for the Ki (on Mu-type opioid receptor [1]; in experiment [6]) were 0.87 nM and 5.46 nM, respectively. In addition, the Emax in experiment [2] was 11.4%. Further, the Ratio Ki in experiment [3] is 14. In addition, the outcome in the experiment on Mus musculus [5] was inactive. At Mu-type opioid receptor [7], the EC50 worked out at 2.54 nM.

In the case of `O=C(N[C@H]1CC[C@@]2(O)[C@H]3Cc4ccc(O)c5c4[C@@]2(CCN3CC2CC2)[C@H]1O5)c1cccc2cc(Cl)[nH]c12`, the results for the Ki (at Mu-type opioid receptor [1]; in experiment [6]) were 0.65 nM and 2.73 nM, respectively. Further, the Emax in experiment [2] was found to be 14.8%. Also, the values for the Ratio Ki (in experiment [3]; in the experiment filed under Mus musculus [4]) were 2.8 and 4.2, respectively. Further, the EC50 at Mu-type opioid receptor [7] came out at 1.82 nM.

Consider `O=C(N[C@H]1CC[C@@]2(O)[C@H]3Cc4ccc(O)c5c4[C@@]2(CCN3CC2CC2)[C@H]1O5)c1cccc2c(-c3ccccc3)c[nH]c12`, for which the Ki turned out to be 2.37 nM on Mu-type opioid receptor [1] and 13.4 nM in experiment [6]. The Emax in experiment [2] came out at 5.57%. Besides, the Ratio Ki in experiment [3] was determined as 6.3; in the experiment filed under Mus musculus [4], 5.7. The outcome in the experiment on Mus musculus [5] was inactive. Moreover, the EC50 at Mu-type opioid receptor [7] came to 1.85 nM.

For the compound `Cc1cc2cccc(C(=O)N[C@@H]3CC[C@@]4(O)[C@H]5Cc6ccc(O)c7c6[C@@]4(CCN5CC4CC4)[C@H]3O7)c2[nH]1`, the Ki on Mu-type opioid receptor [1] is 0.31 nM; in experiment [6] it was 0.8 nM. In addition, the Emax in experiment [2] came to 21.8%. Besides, the Ratio Ki was determined as 51.1 in experiment [3] and 2.6 in the experiment listed under Mus musculus [4]. Moreover, the outcome with Mus musculus [5] was inactive. The EC50 on Mu-type opioid receptor [7] is 1.51 nM.

With `O=C(N[C@@H]1CC[C@@]2(O)[C@H]3Cc4ccc(O)c5c4[C@@]2(CCN3CC2CC2)[C@H]1O5)c1cccc2c(C3CCCC3)c[nH]c12`, the Ki stood at 1.45 nM at Mu-type opioid receptor [1] and 10.8 nM in experiment [6]. In addition, the Emax in experiment [2] was 21.3%. Further, the Ratio Ki was determined as 6.8 in experiment [3] and 7.5 in the experiment filed under Mus musculus [4]. For the same compound, in the experiment on Mus musculus [5], the result was inactive.

Take `O=C(N[C@H]1CC[C@@]2(O)[C@H]3Cc4ccc(O)c5c4[C@@]2(CCN3CC2CC2)[C@H]1O5)c1cccc2c([N+](=O)[O-])c[nH]c12`: the Ki at Mu-type opioid receptor [1] was 1.07 nM; in experiment [6] it was 9.84 nM. In addition, the Emax in experiment [2] was found to be 11.3%. Also, in the experiment on Mus musculus [5], the result was inactive. On Mu-type opioid receptor [7], the EC50 was determined as 2.32 nM.

Take `O=C(N[C@H]1CC[C@@]2(O)[C@H]3Cc4ccc(O)c5c4[C@@]2(CCN3CC2CC2)[C@H]1O5)c1cccc2cc(-c3ccccc3)[nH]c12`: the Ki came to 2.45 nM at Mu-type opioid receptor [1] and 6.42 nM in experiment [6]. Moreover, the Emax in experiment [2] was 7.44%. For the same compound, the Ratio Ki in the experiment filed under Mus musculus [4] is 2.6. Also, in the experiment with Mus musculus [5], the outcome was inactive. In addition, the EC50 at Mu-type opioid receptor [7] was found to be 2.07 nM.

In the case of `O=C(N[C@@H]1CC[C@@]2(O)[C@H]3Cc4ccc(O)c5c4[C@@]2(CCN3CC2CC2)[C@H]1O5)c1cccc2c(Br)c[nH]c12`, the values for the Ki (at Mu-type opioid receptor [1]; in experiment [6]) were 0.7 nM and 1.08 nM, respectively. Moreover, the maximal response (Emax) in experiment [2] (filed as modulator) is 70.4%. Also, the Ratio Ki in experiment [3] is 16.7; in the experiment listed under Mus musculus [4] it was 1.6. Also, the EC50 at Mu-type opioid receptor [7] amounted to 1.05 nM.

Turning to `CC(=O)c1c[nH]c2c(C(=O)N[C@@H]3CC[C@@]4(O)[C@H]5Cc6ccc(O)c7c6[C@@]4(CCN5CC4CC4)[C@H]3O7)cccc12`, the Ki at Mu-type opioid receptor [1] is above 50 nM; in experiment [6], 15.6 nM. For the same compound, the Emax in experiment [2] came out at 10.9%. Also, in the experiment with Mus musculus [5], the result was inactive. Besides, the EC50 on Mu-type opioid receptor [7] turned out to be 204 nM.

With `O=C(N[C@@H]1CC[C@@]2(O)[C@H]3Cc4ccc(O)c5c4[C@@]2(CCN3CC2CC2)[C@H]1O5)c1cccc2cc(Cl)[nH]c12`, the Ki at Mu-type opioid receptor [1] was 0.63 nM; in experiment [6], 1.28 nM. Also, the Emax in experiment [2] amounted to 38.5%. For the same compound, the Ratio Ki in experiment [3] was 3.8; in the experiment filed under Mus musculus [4] it was 2. Further, the EC50 at Mu-type opioid receptor [7] was determined as 1.4 nM.

On to `N#Cc1cc2cccc(C(=O)N[C@@H]3CC[C@@]4(O)[C@H]5Cc6ccc(O)c7c6[C@@]4(CCN5CC4CC4)[C@H]3O7)c2[nH]1`, for which the Ki on Mu-type opioid receptor [1] came to 0.73 nM; in experiment [6] it was 1.66 nM. The Emax in experiment [2] amounted to 21.3%. Moreover, the Ratio Ki in experiment [3] is 16.5; in the experiment listed under Mus musculus [4], 2.3. For the same compound, at Mu-type opioid receptor [7], the EC50 amounted to 3.78 nM.

In the case of `CC(=O)c1c[nH]c2c(C(=O)N[C@H]3CC[C@@]4(O)[C@H]5Cc6ccc(O)c7c6[C@@]4(CCN5CC4CC4)[C@H]3O7)cccc12`, the Ki at Mu-type opioid receptor [1] stood at 0.43 nM. The Emax in experiment [2] was found to be 9.81%. The figures for the Ratio Ki (in experiment [3]; in the experiment listed under Mus musculus [4]) were 25.4 and 14.9, respectively. Further, in the experiment with Mus musculus [5], the result was inactive. In addition, the 50% effective concentration (EC50) at Mu-type opioid receptor [7] was 5.21 nM.

As for `O=C(N[C@H]1CC[C@@]2(O)[C@H]3Cc4ccc(O)c5c4[C@@]2(CCN3CC2CC2)[C@H]1O5)c1cccc2cc(Br)[nH]c12`, the results for the Ki (at Mu-type opioid receptor [1]; in experiment [6]) were 0.48 nM and 1.5 nM, respectively. The Emax in experiment [2] was 13.3%. The results for the Ratio Ki (in experiment [3]; in the experiment listed under Mus musculus [4]) were 14 and 3.1, respectively. For the same compound, the outcome in the experiment on Mus musculus [5] was Active.
